Test results reported in the array DNA melting data of Ke et al. (doi:10.1101/2024.01.08.574731).

How the values were obtained:
[1] = melting temperature; fluorescence melt of hairpins on a sequencing array, two-state fit, raised by 9.35 °C to match UV melts; settings: sodium 0.088 M
Outline: (§1)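 To match UV melts, fitted temperatures were raised by 9.35 °C. These fits were bootstrapped two-state models that gave melting temperature and folding enthalpy, combined by inverse variance over four replicates. The input was normalised Cy3 fluorescence of library hairpins with annealed Cy3 and quencher oligos on a sequenced MiSeq flow cell, imaged in 50 mM Na-HEPES pH 8.0, 25 mM NaCl in 2.5 °C steps up to 60 °C.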

[2] = folding enthalpy; higher = less favourable; fluorescence melt of hairpins on a sequencing array, two-state fit; settings: sodium 0.088 M
Outline: as §1

Sequence | Tm [1] [°C] | folding enthalpy [2] [kcal/mol]
GGTAGCGAAAGCTCGACC ((((((....)))..))) | 34.6 | -15.1
GGTAGCGAAAGCTTCACC ((((((....)))..))) | 34.4 | -13.8
GGTAGCTCGAAAGAGACC (((..(((....)))))) | 28.3 | -11.7
GGTAGGCGAAAGCCCACC (((.(((....))).))) | 51.9 | -17.1
GGTAGGGAAACCTACC ((((((....)))))) | 54.6 | -38.5
GGTAGGGGAAACCCTGCC ((.((((....)))).)) | 53.6 | -39.5
GGTAGTCGAAAGACCACC (((.(((....))).))) | 45.7 | -24.7
GGTATAGAAATATACC ((((((....)))))) | 41.9 | -26.4
GGTATAGGAAACTATATC (.(((((....))))).) | 31.2 | -17.1
GGTATAGGAAACTATGCC ((.((((....)))).)) | 43.2 | -33.1
GGTATCGAAAGATAAACC ((((((....)))..))) | 30.4 | -18.4
GGTATCGAAAGATCGACC ((((((....)))..))) | 27.8 | -16.9
GGTATCGAAAGATGTACC ((((((....)))..))) | 32.5 | -23.2
GGTATCTCGAAAGAGACC (((..(((....)))))) | 35.2 | -21.1
GGTATGGAAACATACC ((((((....)))))) | 53.4 | -41.9
GGTATGGGAAACCATACC (((((((....))))))) | 58 | -45.3
GGTATGGGAAACTATACC (((((.(....).))))) | 41.4 | -26.6
GGTATGTCGAAAGACACC (((..(((....)))))) | 34.8 | -12.1
GGTATTCGAAAGAAGACC (((.(((....))).))) | 50.8 | -43.2
GGTCAACGAAAGTTCACC (((.(((....))).))) | 35.1 | -22.3
GGTCAAGAAATTGACC ((((((....)))))) | 52.7 | -41.4
GGTCAAGGAAACTCGACC ((((.((....)).)))) | 40.8 | -26.6
GGTCAAGGAAACTTGACC (((((((....))))))) | 63.5 | -43

Sequence | Tm [1] [°C] | folding enthalpy [2] [kcal/mol]
GGTCAATCGAAAGATACC (((..(((....)))))) | 26.9 | -13.3
GGTCACCGAAAGGTCACC (((.(((....))).))) | 43.9 | -25.6
GGTCACGAAAGTGATACC ((((((....)))..))) | 44.7 | -11.7
GGTCACGAAAGTGGCACC ((((((....)))..))) | 47.6 | -11.7
GGTCACGAAAGTGGGACC ((((((....)))..))) | 48 | -23.4
GGTCACGGAAACGTGGTC (..((((....))))..) | 39.6 | -16.8
GGTCAGGGAAACCTGACC (((((((....))))))) | 67.2 | -36.6
GGTCATGAAAATGACC ((((((....)))))) | 59.5 | -38
GGTCATGCGAAAGCAACC (((..(((....)))))) | 27 | -8.01
GGTCCACGAAAGTGACC (((.(((....)))))) | 52.5 | -24.4
GGTCCACGAAAGTGTACC (((.(((....))).))) | 50 | -21.7
GGTCCCCGAAAGGGCACC (((.(((....))).))) | 49 | -19.3
GGTCCCGAAAGGGCAACC ((((((....)))..))) | 38.4 | -12.4
GGTCCCGAAAGGGCCACC ((((((....)))..))) | 55 | -11.7
GGTCCCGAAAGGGTACC ((((((....))).))) | 55.5 | -23.4
GGTCCCGGAAACGGGATC (.(((((....))))).) | 57.1 | -24.2
GGTCCCTCGAAAGAGACC (((..(((....)))))) | 34.8 | -17.1
GGTCCGCGAAAGCGCACC (((.(((....))).))) | 48.3 | -20.9
GGTCCGGGAAACCGAACC (((.(((....))).))) | 46.8 | -29.1
GGTCCGGGAAACTGGGCC ((.((.(....).)).)) | 51.7 | -35.4
GGTCCTGGAAACAGGACC (((((((....))))))) | 69.3 | -30.9
GGTCCTGGAAACAGGGTC (..((((....))))..) | 37.8 | -16.1
GGTCGAGGAAACTTGACC ((((.((....)).)))) | 51.9 | -32

Sequence | Tm [1] [°C] | folding enthalpy [2] [kcal/mol]
GGTCGCCGAAAGGCACC (((.(((....)))))) | 55.3 | -12.6
GGTCGCGAAAGCGAGACC ((((((....)))..))) | 51.6 | -13.5
GGTCGCGAAAGCGCTACC ((((((....)))..))) | 36.7 | -13
GGTCGCGAAAGCGTAACC ((((((....)))..))) | 47.2 | -15
GGTCGCGAAAGCGTCACC ((((((....)))..))) | 40.1 | -13.3
GGTCGCGAAAGCGTGACC ((((((....)))..))) | 53.1 | -18.2
GGTCGCGGAAACGCAACC (((.(((....))).))) | 51.6 | -33.1
GGTCGCGGAAACGTGACC ((((.((....)).)))) | 63.5 | -51.2
GGTCGGACGAAAGTCACC (((..(((....)))))) | 30.6 | -12.7
GGTCGGGGAAACCCGGCC ((.((((....)))).)) | 66.2 | -42.7
GGTCTCGAAAGAGCACC ((((((....))).))) | 46.5 | -22.8
GGTCTCGAAAGAGCTACC ((((((....)))..))) | 36 | -13.9
GGTCTCGGAAACAAGACC (((((.(....).))))) | 41.9 | -31.8
GGTCTGGGAAACTAGACC (((((.(....).))))) | 50.6 | -41.5
GGTCTGGGAAACTAGGCC ((.((.(....).)).)) | 41.2 | -33.4
GGTCTTCGAAAGAACACC (((.(((....))).))) | 32.6 | -26.6
GGTCTTCGAAAGAATACC (((.(((....))).))) | 39.1 | -32.9
GGTCTTGAAAAAGACC ((((((....)))))) | 57.2 | -40.4
GGTCTTGGAAACAAAACC (((.(((....))).))) | 29.6 | -14.5
GGTCTTGGAAACAGGACC ((((.((....)).)))) | 49.2 | -36.3
GGTCTTGGAAACGAGATC (.(((.(....).))).) | 30.7 | -17.8
GGTGAACGAAAGTTTACC (((.(((....))).))) | 51.8 | -45.2
GGTGAAGCGAAAGCTACC (((..(((....)))))) | 40.5 | -17.1

Sequence | Tm [1] [°C] | folding enthalpy [2] [kcal/mol]
GGTGAAGGAAACTTTACC (((.(((....))).))) | 39 | -31.6
GGTGACCGAAAGGTAACC (((.(((....))).))) | 57.1 | -41.1
GGTGACGAAAGTCCAACC ((((((....)))..))) | 37.7 | -18.2
GGTGACGAAAGTCGAACC ((((((....)))..))) | 41.9 | -17.6
GGTGACGAAAGTCTGACC ((((((....)))..))) | 39.7 | -15.6
GGTGACGCGAAAGCGACC (((..(((....)))))) | 40.4 | -12.1
GGTGACGGAAACGTCATC (.(((((....))))).) | 54.1 | -38.2
GGTGAGCGAAAGCTGACC (((.(((....))).))) | 55 | -37.8
GGTGAGGGAAACCCCACC ((((.((....)).)))) | 50.5 | -39.2
GGTGATCGAAAGATACC (((.(((....)))))) | 37.5 | -25.2
GGTGATGAAAATCACC ((((((....)))))) | 62.5 | -32.1
GGTGATGGAAACGTCATC (.(((.(....).))).) | 34.7 | -26.4
GGTGCAGGAAACTGCATC (.(((((....))))).) | 53 | -22.4
GGTGCCACGAAAGTGACC (((..(((....)))))) | 35.5 | -15.5
GGTGCCCCGAAAGGGACC (((..(((....)))))) | 47.9 | -16.2
GGTGCCGGAAACGGTACC (((.(((....))).))) | 64.1 | -35.8
GGTGCCTCGAAAGAGACC (((..(((....)))))) | 30.8 | -15
GGTGCGGGAAACCGCATC (.(((((....))))).) | 60.4 | -15.7
GGTGCTCGAAAGAGTACC (((.(((....))).))) | 60 | -45.9
GGTGCTGGAAACAGTACC (((.(((....))).))) | 53.5 | -43.3
GGTGGAACGAAAGTTACC (((..(((....)))))) | 36.5 | -17.3
GGTGGAGGAAACTCCACC (((((((....))))))) | 67.5 | -38.6
